PRMT1 inh: PRMT1 (human) inhibition, primary screen; Q99873; recombinant PRMT1, activity-based probe fluorescence polarization; inhibition, % at 2.79 µM; 370,000 tested, 1.3% active; AID 652257;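 active means inhibition above about 21% made by adding two undisclosed values, limit read from the data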
ABHD4 inh: ABHD4 (mouse) inhibition, primary FP screen | 370,000 tested, 0.54% active | inhibition, % at 8.92 µM | purified mABHD4, FP-Rh probe fluorescence polarization | Q8VD66;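 active means inhibition exceeding the mean over every tested compound plus 3 SD, cut at about 30% in these data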;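 further: 0% = plate median of compound wells and 100% = S159A mutant with DMSO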
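Assay system: mouse ABHD4 enzyme, wild type / Also added: fluorescent activity-based probe FP-Rh / Doses: single nominal dose of 8.92 µM, 0.89% DMSO final / Timing: 45 min compound pre-incubation plus 60 min probe step, 25 °C / Signal: FP readout, ex 525 nm / em 598 nm / Control set: S159A mutant/DMSO as 100%, compound-well median as 0%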
TCR-CD3 inh: inhibitors of human TCR-CD3 interaction; 360,000 tested, 0.37% active; TAMRA-labeled TCR probe fluorescence, biochemical; inhibition, % at 9.4 µM; in the data active means inhibition above about 19%;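 further: recombinant mutant TCR 2C K166C tagged with TAMRA read by polarization; 0% = receptor in buffer alone and 100% = receptor with positive control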
HTRA1 inhibitor: blocks human HTRA1 serine peptidase; recombinant HTRA1, FP-rhodamine activity-based probe, fluorescence polarization; inhibition, % at 5.96 µM; 340,000 tested, 0.5% active; AID 504803; in the data active means inhibition above about 36%;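 further: 0% = enzyme with DMSO and 100% = wells lacking enzyme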
SIAE primary: inhibitors of human sialic acid acetylesterase SIAE; Q9HAT2; SIAE FP-Rh probe binding, fluorescence polarization; inhibition, % at 9.66 µM; 370,000 tested, 0.69% active; AID 1053197;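 active means inhibition above a cutoff: mean of compounds within the control limits plus 3 SD of those, cut at about 17% in these data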;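 further: 0% = plate median of compound wells and 100% = probe without SIAE protein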
Target sequence (Q9HAT2 whole entry, looked up): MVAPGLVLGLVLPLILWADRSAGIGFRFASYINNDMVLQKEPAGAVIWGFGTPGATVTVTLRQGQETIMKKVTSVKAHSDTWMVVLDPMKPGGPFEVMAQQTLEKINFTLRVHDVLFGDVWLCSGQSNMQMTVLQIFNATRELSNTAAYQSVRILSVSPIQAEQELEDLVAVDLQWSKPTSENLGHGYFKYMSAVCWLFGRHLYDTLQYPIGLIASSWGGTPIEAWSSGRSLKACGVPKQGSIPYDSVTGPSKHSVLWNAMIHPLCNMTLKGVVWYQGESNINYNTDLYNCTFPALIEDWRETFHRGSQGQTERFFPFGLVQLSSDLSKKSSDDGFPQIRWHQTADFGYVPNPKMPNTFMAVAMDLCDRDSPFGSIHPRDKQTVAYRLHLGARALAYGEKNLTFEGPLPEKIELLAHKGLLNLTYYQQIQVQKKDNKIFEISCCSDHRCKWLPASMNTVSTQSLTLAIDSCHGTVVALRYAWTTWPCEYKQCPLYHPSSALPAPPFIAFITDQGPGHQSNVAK
PRMT1 confirm: PRMT1 (human) inhibition, FP confirmation; shares compounds with PRMT1 inh; recombinant His-PRMT1, activity-based probe fluorescence polarization; inhibition, % at 2.79 µM; 3,300 tested, 42% active; AID 687036;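 active means mean inhibition across replicates above the hit cutoff derived for the earlier primary screen, cut at about 22% in these data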
* = called active by the depositor; · = not tested or not shown. An excerpt weighted towards active compounds, which were near 2.7% of everything screened.

SMILES	PRMT1 inh	ABHD4 inh	TCR-CD3 inh	HTRA1 inhibitor	SIAE primary	PRMT1 confirm
C=CCNC(=S)NNC(=O)c1cccn(Cc2ccc(Cl)c(Cl)c2)c1=O	0.5	14.7	14.6	5.9	0.6	·
COc1ccc(NS(=O)(=O)c2ccc(F)c(Cl)c2)cn1	36.9*	-5.0	-3.7	1.4	-1.2	8.3
CCNC(=O)N1C[C@H]2CON(C)[C@H]2C[C@H]1c1ccc(N2CCCCC2)cc1	4.0	0.2	-4.3	·	0.5	·
O=C(O)c1ccc(N/N=C/C2=C(N3CCOCC3)C(=C\c3ccccc3)/CC2)cc1	32.8*	27.0	-6.0	9.7	16.7	15.7
CCOC(=O)c1ccc(N=c2ssnc2Cl)cc1	77.7*	3.6	0.3	1.2	8.4	89.2*
Cn1cc(/C=C(\NC(=O)c2ccccc2Cl)C(=O)N2CCOCC2)c2ccccc21	1.7	-1.6	-0.9	1.6	1.8	·
Cc1c(N)cc(N)cc1C(=O)O	32.3*	27.3	7.0	3.0	8.0	12.5
COc1ccc(C(=O)Oc2ccc3ccc(=O)oc3c2)cc1	0.6	0.2	7.2	2.4	-9.5	·
Cc1ccc(OCC(=O)Nc2ccccc2C(=O)N2CCCC2)cc1	0.1	0.3	-5.5	9.2	5.1	·
COC(=O)C1=C(O)/C(=C\c2ccc(CNC(=O)C(=O)Nc3ccc(C)c(C)c3)o2)N=C1C	45.3*	27.9	-1.7	28.8	12.5	7.0
O=C(O)C(Cc1ccccc1)N1C(=O)/C(=C/c2cccnc2)SC1=S (centres undefined)	26.2*	7.9	-1.0	10.3	-0.7	4.5
CCC(C)NC(=O)C1CCCN(S(=O)(=O)c2ccc3c(c2)CC(C)N3C(C)=O)C1 (centres undefined)	26.4*	-5.2	-6.2	3.9	-2.0	8.3
NS(=O)(=O)c1ccccc1	2.4	-7.7	5.8	7.9	-11.0	·
Cc1ccc(Cn2c(C3CCCN3c3nc(C)cs3)nc3cc(C(F)(F)F)ccc32)cc1 (centres undefined)	·	·	·	-35.4	·	·
CC1CCCCC1NC(=O)c1ccc(-n2cncn2)cc1 (centres undefined)	-6.0	-0.6	9.7	5.1	2.9	·
Cc1nc(SCCc2nc3ccccc3[nH]2)c2oc3ccccc3c2n1	14.2	3.5	4.2	-7.5	8.2	·
O=C1CCC/C=C/C[C@H](CC(=O)N(CCO)Cc2ccccc2)C(=O)N[C@@H](Cc2ccccc2)CO1	1.2	0.5	-7.3	-2.3	1.4	·
O=[N+]([O-])c1ccc(COc2cccc(CN3CCCCC3)c2)cc1	-1.9	2.7	7.0	0.6	-6.3	·
COc1cc(-c2nc(=S)[nH][nH]2)cc(OC)c1OC	34.5*	-8.8	-1.8	-7.5	-2.2	12.7
O=C(O)CCc1ccc(-c2ccc(Br)cc2)o1	62.3*	1.3	4.8	-0.3	4.2	62.2*
CC(C)c1ccc(NC2CCCN(C(=O)CSc3nncn3C)C2)cc1 (centres undefined)	-0.6	3.7	0.3	7.0	1.0	·
O=C1C2C3C=CC(C3=C3CCCCC3)C2C(=O)N1Cc1ccccc1 (centres undefined)	36.2*	-5.0	-2.6	-8.4	-2.3	2.9
CC(SCC(=O)Nc1ccc(F)cc1)c1nc2ccccc2c(=O)[nH]1 (centres undefined)	4.9	-2.0	-5.0	2.3	1.7	·
Cc1cn([C@H]2C[C@H](O)[C@@H](CNC(=O)[C@H](N)Cc3cn(COCc4ccccc4)cn3)O2)c(=O)[nH]c1=O	0.7	-1.6	4.3	-4.2	0.5	·
CCN(CC(=O)Nc1ccc(NC(C)=O)cc1)C(=O)CSCC(=O)Nc1ccc(C)cc1	-0.5	0.1	5.8	-25.4	6.6	·
SMILES	PRMT1 inh	ABHD4 inh	TCR-CD3 inh	HTRA1 inhibitor	SIAE primary	PRMT1 confirm
O=C(O)CCC(=O)c1ccc2c(c1)OCCO2	0.0	3.9	6.6	-1.7	-0.4	·
Cc1ccc(S(=O)(=O)C=CS(=O)(=O)c2ccc(C)cc2)cc1	90.2*	7.3	-1.9	1.4	-2.5	94.7*
NC(=O)SCC(=O)Nc1ccccc1C(=O)O	36.6*	-3.3	3.2	10.6	-4.7	81.2*
NC(Cc1ccc(C(F)(F)F)cc1)c1csc(NC(=O)Nc2ccccc2)n1 (centres undefined)	8.4	-8.0	-5.9	·	5.9	·
CCCOc1ccc(N2C(=O)CC(N3CCCC(C(=O)N4CCCC4)C3)C2=O)cc1 (centres undefined)	39.0*	3.1	-2.1	3.8	-2.4	6.5
CCCOc1ccc(N2C(=O)CC(N3CCOCC3)C2=O)cc1 (centres undefined)	7.6	-4.7	-2.1	0.2	2.6	·
CN1CCN(C(=S)C(=O)Nc2ccc(Br)cc2)CC1	72.3*	-19.4	4.5	-1.1	-4.4	71.9*
C[C@H]1CN([C@@H](C)CO)C(=O)c2cccc(NC(=O)Nc3ccc(C(F)(F)F)cc3)c2O[C@@H]1CN(C)Cc1ccc(Cl)c(Cl)c1	2.0	-53.8	10.7	-80.0	-49.3	·
NC(=O)C1CCN(c2nc(-c3ccc(N)cc3)cs2)CC1	-1.8	7.0	·	·	-5.1	·
CCOC(=O)C1=C(O)/C(=C/c2ccc(CNC(=O)C(=O)Nc3ccc(C)cc3)o2)N=C1C	48.1*	29.4	-7.2	31.7	8.8	0.1
CCN(CC)S(=O)(=O)c1ccc(C(=O)NCc2n[nH]c(=S)n2-c2ccc(Cl)c(Cl)c2)cc1	28.1*	-1.5	3.8	-5.1	6.6	2.2
Cc1ccc(C(=O)Nc2sc(C)c(C)c2C(=O)c2ccccc2)cc1	51.2*	-9.7	-7.6	-2.8	-4.6	3.4
COc1ccc2c(c1)CSC(c1ccccc1)C2=O (centres undefined)	52.7*	2.5	4.4	-13.3	-10.8	29.7*
OCCN1CCN(C(=S)c2ccc(Cl)cc2)CC1	32.2*	-1.2	3.5	4.1	5.8	39.8*
COc1cccc(CN2CC(C(=O)NCCCn3cccn3)CCC2=O)c1 (centres undefined)	-2.6	7.1	4.5	-4.0	-0.1	·
CSc1ccc(/C=N/NC(=O)COc2ccc(Br)cc2Cl)cc1	0.0	-17.7	-2.5	-2.7	4.8	·
CC1(C)CC(=O)c2cc(O)ccc2O1	-1.9	1.3	-8.6	2.7	5.8	·
N#CCc1ccc(NC(=O)/C=C/c2ccc([N+](=O)[O-])o2)cc1	·	·	·	-1.0	·	·
Cc1ccc(NC(=O)c2ccccc2)cc1	1.5	2.8	-0.1	0.6	-1.4	·
COc1cc(/C=N/NC(=O)c2cccc(S(=O)(=O)N3CCCC3)c2)cc(OC)c1O	-5.8	3.2	-2.0	2.0	13.3	·
Cc1ccc(-c2cn3c(=S)[nH]nc3s2)cc1	26.2*	-5.3	-2.1	6.3	2.4	0.7
